High-throughput results: PubChem BioAssay, Broad Institute
PglD inh: C. jejuni PglD acetyltransferase inhibitors, primary screen, biochemical, DTNB colorimetric, single point; AID 602405, 2012; inhibition, % at 12.5 µM; actives 0.098% (n = 360,000); purified PglD enzyme, DTNB colorimetric CoA detection; in the data active = inhibition above about 16%, passing the limit was not always enough; inconclusive = no clear call, values can overlap the other calls
Statin myotox sup: suppressors of statin myotoxicity in C2C12 myotubes, primary screen, cell-based, single point, plate reader. actives 0.78% (n = 330,000). rescue of ATP level, % at 7.49 µM. C2C12 myotubes + simvastatin, ATP luminescence, 48 h; scaled: DMSO 0, geranylgeraniol control 100;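 active = mean ATP rescue above about 67%, or every replicate alone reaching that limit, limit read from the data, passing the limit was not always enough; inconclusive = no clear call, values can overlap the other calls; inactive = mean under the limit and some replicate under it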;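 also: myotubes were challenged with 10 µM simvastatin during compound exposure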
E-sel inducer: E-selectin induction in HUVECs, primary screen, imaging, HUVEC, immunofluorescence imaging, single point; actives 0.37% (n = 260,000); AID 686992, 2013; P16581; activation, % at 7.58 µM; normalized: neutral wells 0, TNF-alpha wells 100;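 active = mean E-selectin-positive cell signal at least 10% of the positive control, reached in at least 60% of replicates, without over 20% cell loss; inconclusive = no rule given, readout overlaps actives, possibly toxicity-flagged; inactive = the rest, including those meeting only one limit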
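material = human umbilical vein endothelial cells (HUVEC), E-selectin induction | quantity = 3,000 cells/well | medium = EGM-2 growth medium on 0.1% gelatin-coated wells | technique = immunofluorescence imaging | read-out basis = % PE-positive cells | control set = TNF-alpha positive control, DMSO neutral control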
XiGFP reactiv: activators of inactive X chromosome reactivation, primary screen, imaging, XiGFP fibroblasts, GFP high-content imaging, set 2 | activation, % at 7.58 µM | XiGFP mouse fibroblasts, % GFP-positive cells imaging, 3 d; cells co-treated with 5-aza-dC sensitizer; scaled so ellipticine positive control = 100% | actives 0.055% (n = 360,000);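 active = mean normalized replicate activation at least 10% and every replicate at or above 10%; inconclusive = only one of the two criteria met; inactive = mean below 10% and not all replicates reach 10%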;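 also: 0% = median of on-plate neutral control wells and 100% = ellipticine 6 µM median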
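System: 68-5-11 XiGFP fibroblast line | Buffer or medium: DMEM containing 5-aza-dC | Compound: Single point | Times: Compounds 3 days, fix/stain 15 min at room temperature | Benchmarks: Positive control ellipticine, 6 µM final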
FGF22 binding: binders of human FGF22 protein, primary screen, FGF22 synaptogenesis inhibitor project, biophysical, thermal shift, single point | recombinant FGF22 thermal shift, SYPRO orange fluorescence; percent of sucrose octasulfate shift, DMSO zero | Fibroblast growth factor 22 (Homo sapiens), Q9HCT0 | actives 1.5% (n = 340,000) | activity (Tm shift, normalised), % at 9.99 µM;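 active = mean Tm shift, scaled 0 neutral to 100 positive control, at about 1.3% or above, every replicate too, limit read from the data; inconclusive = no clear call, values can overlap the other calls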
Target sequence (Q9HCT0 whole entry, looked up): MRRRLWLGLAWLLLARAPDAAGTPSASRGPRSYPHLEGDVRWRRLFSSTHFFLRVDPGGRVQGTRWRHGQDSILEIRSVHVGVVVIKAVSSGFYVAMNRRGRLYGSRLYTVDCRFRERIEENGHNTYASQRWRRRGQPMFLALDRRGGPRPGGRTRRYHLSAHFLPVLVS
DENV2 CPE rescue: inhibitors of DENV2 cytopathic effect, primary screen, cell-based, plate reader, single concentration; DENV2-infected cells, cytopathic effect rescue; CPE inhibition, % at 9.99 µM; actives 1.7% (n = 350,000); AID 651640, 2012; in the data active = CPE inhibition above about 20%, passing the limit was not always enough; inconclusive = no clear call, values can overlap the other calls; tested in BHK-21 cells;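 also: 0% = median of neutral control wells and 100% = median of positive control wells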
Numbers without * were called inactive; ? = inconclusive; . = not tested or not shown. In the library only some 3.3% were active in any assay of this set; here they are far more common.

SMILES | PglD inh | Statin myotox sup | E-sel inducer | XiGFP reactiv | FGF22 binding | DENV2 CPE rescue
O=C(NC[C@@H]1[C@@H](c2ccccc2)[C@@H](CO)N1CC1CCCC1)c1cccnc1 | -2.0 | 14.9 | 0.0 | 0.1 | . | 38.5*
O=C(Nc1ccc(F)cc1)N[C@H]1CC[C@@H](CCn2cc(C3(O)CCCC3)nn2)O[C@H]1CO | 3.0 | 1.1 | -1.0 | -0.4 | -0.1 | 17.0
COc1ccc(C2=C/C(=C\c3ccc(OC(C)=O)cc3)C(=O)O2)cc1 | -0.4 | -5.4 | -0.1 | 0.1 | 42.4 | 2.6
COc1ccc(CC(=O)NC(CC(=O)O)c2cccc([N+](=O)[O-])c2)cc1 (stereo not given) | 2.8 | 121.9* | -3.1 | 0.0 | 0.0 | 3.2
Cc1noc(C)c1S(=O)(=O)N(C)C[C@@H]1Oc2ccc(NC(=O)Nc3ccc(F)cc3)cc2CC(=O)N([C@@H](C)CO)C[C@@H]1C | 1.0 | 8.2 | 50.6* | -0.1 | -0.7 | -8.2
CC(C)CC#Cc1cnc2c(c1)C(=O)N([C@H](C)CO)C[C@H](C)[C@@H](CN(C)Cc1ccccc1F)O2 | 1.4 | 14.2 | 0.0 | -0.3 | -0.3 | 7.8
CC(C)NC(=O)Nc1ccc2c(c1)C(=O)N([C@H](C)CO)C[C@@H](C)[C@H](CN(C)S(=O)(=O)c1cn(C)cn1)O2 | 0.5 | . | -0.2 | 0.0 | 0.0 | -4.8
CC1(c2nnnn2Cc2ccccc2)CCC(=O)N1CCCn1ccnc1 (stereo not given) | . | . | -4.6 | 0.1 | -0.1 | 26.1*
O=[N+]([O-])c1cc(C(F)(F)F)ccc1N1CCCC(O)C1 (stereo not given) | . | . | -0.3 | 0.0 | 42.9* | -1.3
C[C@H](CO)N1C[C@H](C)[C@H](CN(C)C(=O)Nc2cccc3ccccc23)Oc2c(NC(=O)c3ccncc3)cccc2C1=O | -0.2 | -24.2 | -6.9 | 0.0 | 0.3 | 5.6
CC(C)NC(=O)NCC[C@@H]1CC[C@@H](NC(=O)CN(C)C)[C@@H](CO)O1 | -3.7 | 6.8 | -0.5 | -0.4 | -0.2 | -3.2
CCc1sc(N2[C@@H](C#N)[C@@H](c3ccccc3-c3ccc(F)cc3)[C@@H]2CO)nc1C | . | . | -0.1 | 0.0 | -0.1 | -0.1
CO[C@H]1CN(C)C(=O)c2cc(NS(C)(=O)=O)ccc2OC[C@@H](C)N(CC2CCOCC2)C[C@H]1C | 1.2 | 7.9 | 0.4 | -0.2 | . | 6.2
COc1cc(C(=O)NCC(c2ccco2)N2CCc3ccccc32)cc(OC)c1OC (stereo not given) | . | 4.4 | -0.1 | -0.1 | . | 92.0*
CCOC(=O)[C@]12CCCC=C1N(Cc1ccc(Cl)cc1Cl)C(=O)[C@H](CC(=O)NCc1cccc(C(F)(F)F)c1)C2 | . | . | 0.4 | 0.4 | 0.9 | -9.9
O=C(C1CCC1)N1CCN(c2ccc(C(F)(F)F)cc2[N+](=O)[O-])CC1 | -6.4 | 1.3 | 0.0 | -0.1 | 0.0 | .
O=C(NN=Cc1ccc([N+](=O)[O-])cc1)c1ccncc1 | 5.1 | 4.8 | -0.1 | 0.3 | 43.9* | 10.6
OC(CN1C2=NCCN2c2ccccc21)c1ccccc1 (stereo not given) | 11.1 | 3.8 | . | . | -0.2 | 4.5
COc1ccc(-c2ccc([C@@H]3[C@@H](CO)N4CCCCN(C(=O)c5ccc6c(c5)OCO6)C[C@@H]34)cc2)cc1 | 1.8 | -1.3 | 0.0 | 0.3 | -0.6 | ?
C[C@H]1CN([C@@H](C)CO)C(=O)c2ccccc2-c2ccccc2CO[C@@H]1CN(C)C(=O)c1ccncc1 | . | . | . | -1.0 | . | .
CCOC(=O)C1(Cc2ccccc2)CCN(Cc2cn(CC(=O)OC)c3ccccc23)CC1 | . | . | 0.1 | 0.6 | 0.2 | 3.6
Cc1noc(C)c1S(=O)(=O)N(C)C[C@@H]1Oc2ccc(NS(C)(=O)=O)cc2CC(=O)N([C@@H](C)CO)C[C@H]1C | 0.0 | -8.6 | 0.2 | -0.1 | -0.3 | -3.3
O=C(C[C@H]1CC[C@H](NC(=O)CCN2CCCCC2)[C@H](CO)O1)Nc1nccs1 | . | 2.0 | -0.2 | 0.2 | . | .
NCCCNc1nc(N)c([N+](=O)[O-])c(NC2CCCCC2)n1 | 4.5 | 104.6* | -0.2 | 0.5 | 0.4 | -1.3
C[C@H](CO)N1C[C@H](C)[C@@H](CN(C)Cc2ccc3c(c2)OCO3)Oc2ccc(NC(=O)CCCCCC(=O)Nc3ccccc3N)cc2C1=O | . | . | . | 0.1 | 0.2 | 28.4*
SMILES | PglD inh | Statin myotox sup | E-sel inducer | XiGFP reactiv | FGF22 binding | DENV2 CPE rescue
C[C@H]1CN([C@@H](C)CO)C(=O)Cc2cc(NC(=O)CCCCCC(=O)Nc3ccccc3N)ccc2O[C@H]1CN(C)C(=O)Nc1cccc2ccccc12 | . | . | -12.3 | 0.6 | 0.0 | 27.6*
COc1ccc(S(=O)(=O)Nc2ccc3c(c2)C(=O)N([C@@H](C)CO)C[C@@H](C)[C@@H](CN(C)S(=O)(=O)c2ccc(F)cc2)OCCCC[C@H](C)O3)cc1 | -3.4 | 150.5* | 0.0 | 0.1 | -0.7 | -1.4
C[C@H]1CN([C@@H](C)CO)C(=O)c2cc(NC(=O)Cc3cn(C)c4ccccc34)ccc2O[C@H]1CN(C)C | 4.7 | 0.2 | -6.5 | 0.0 | -0.6 | -2.6
COCC(=O)Nc1ccc2c(c1)[C@@H]1C[C@@H](CC(=O)NCc3ccccc3OC)O[C@H](CO)[C@@H]1O2 | 2.1 | 2.4 | -0.5 | 0.0 | -0.1 | 0.1
O=C(COC(=O)c1ccc(NC(=O)C2CC=CCC2C(=O)O)cc1)c1ccccc1 (stereo not given) | 6.1 | 6.9 | . | 0.0 | -0.3 | 68.1*
O=Nc1ccc(Cl)cn1 | . | . | -0.1 | -0.1 | -0.4 | 30.5*
CC(C)NC(=O)N(C)C[C@@H]1Oc2ccc(NC(=O)CCCN(C)C)cc2C(=O)N([C@@H](C)CO)C[C@H]1C | 0.1 | -2.9 | 241.6* | 0.1 | -0.1 | 7.6
